The source of these data is ChEMBL document CHEMBL1799933, “Discovery of a selective allosteric M1 receptor modulator with suitable development properties based on a quinolizidinone carboxylic acid scaffold” (J Med Chem, 2011).

One series relates to Cerebrospinal fluid. The series can be described thus: Drug level in Sprague-Dawley rat cerebrospinal fluid at 10 mg/kg, po. As to conditions: in vivo, read-out: Drug uptake. The class given is ADME, organism-based. Further details: dose 10 mg/kg, route oral. The method, boiled down:
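Rats dosed orally at 10 mpk. Plasma, brain and CSF sampled at 2 h and concentrations determined by bioanalysis.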

Series [1] can be described thus: Half life in rhesus monkey. The class given is ADME, organism-based, Macaca mulatta. To be noted: in vivo.
The nature of series [2]: Half life in rat at 3 mg/kg, po and 1 mg/kg, iv. The class given is ADME, organism-based. As to conditions: in vivo. The method, boiled down: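 Rats (n = 2) dosed orally at 3 mg/kg and IV at 1 mg/kg. Interanimal variability under 20% for all values.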
For series [3], the target named is T1, Muscarinic acetylcholine receptor M1 (Homo sapiens) (UniProt P11229).
T1 sequence (whole entry): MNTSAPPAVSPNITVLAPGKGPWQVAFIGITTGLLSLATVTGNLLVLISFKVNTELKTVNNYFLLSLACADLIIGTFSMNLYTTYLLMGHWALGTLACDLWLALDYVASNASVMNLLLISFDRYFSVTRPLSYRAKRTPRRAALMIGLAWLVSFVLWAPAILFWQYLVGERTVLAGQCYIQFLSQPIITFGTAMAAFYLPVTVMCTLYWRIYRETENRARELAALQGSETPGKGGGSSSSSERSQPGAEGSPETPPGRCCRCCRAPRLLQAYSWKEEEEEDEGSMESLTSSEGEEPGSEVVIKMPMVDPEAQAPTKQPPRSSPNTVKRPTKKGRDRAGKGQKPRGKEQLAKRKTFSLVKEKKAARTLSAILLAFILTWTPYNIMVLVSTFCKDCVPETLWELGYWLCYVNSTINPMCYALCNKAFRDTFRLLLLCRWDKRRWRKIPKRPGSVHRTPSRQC
The series can be described thus: Agonist activity at human muscarinic M1 receptor expressed in CHONFAT cells assessed as enhancement of acetylcholine-induced calcium mobilization preincubated for 4 mins measured after 1 hr by FLIPR assay. It is filed as functional, cell-based. The method in brief:
(§1)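 CHO-NFAT cells expressing the named muscarinic receptor (human M1–M4; rhesus, dog or rat M1 in CHO-K1) were plated at 25,000 cells/well and grown overnight at 37 °C, 6% CO2. Cells were loaded with 1 μM Fluo-4AM for 1 h, washed, and preincubated 4 min with serially diluted compound (final DMSO 0.67%). They were then stimulated 4 min with an EC20 of ACh, and Ca2+ flux was read by FLIPR384.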

Series [4] deals with T1, Muscarinic acetylcholine receptor M1 (Homo sapiens). The series can be described thus: Agonist activity at human muscarinic M1 receptor expressed in CHONFAT cells assessed as increase in calcium mobilization at 10 uM preincubated for 4 mins measured after 1 hr by FLIPR assay. The class given is functional, cell-based.
Series [5] is described as follows: Half life in dog at 3 mg/kg, po and 1 mg/kg, iv. It is filed as ADME, organism-based, Canis lupus familiaris. As to conditions: in vivo. The method, boiled down: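 Dog PK, n = 2 animals. Given orally at 3 mg/kg and intravenously at 1 mg/kg. Interanimal variability under 20% for all values.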
The target in series [6] is T2, Muscarinic acetylcholine receptor M1 (Mus musculus) (UniProt P12657).
T2 sequence (whole entry): T1 sequence (whole entry) with A5V, T254S, R320K, A337G, I413V
The series is described as follows: Agonist activity at mouse muscarinic M1 receptor expressed in CHOK1 cells assessed as potentiation of acetylcholine-induced calcium mobilization preincubated for 4 mins measured after 1 hr by FLIPR assay. It is filed as functional, cell-based. As to conditions: CHO-K1. The method in brief: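 CHO-NFAT cells (CHO-K1 background) expressing mouse M1, plated 25,000/well, grown overnight at 37 °C, 6% CO2. Cells washed in HBSS with 20 mM Hepes, 2.5 mM probenecid, 0.1% BSA, then loaded with 1 μM Fluo-4AM for 1 h at 37 °C. Compound (final 0.67% DMSO) preincubated 4 min, then stimulated 4 min with EC20 ACh. Ca2+ flux read on FLIPR384.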

Series [7] concerns the target T1, Muscarinic acetylcholine receptor M1 (Homo sapiens). The series is described as follows: Positive allosteric modulation of human muscarinic M1 receptor expressed in CHONFAT cells assessed as potentiation of acetylcholine-induced calcium mobilization at 0.1 uM preincubated for 4 mins measured after 1 hr by FLIPR assay relative to control. It is filed as functional, cell-based. The method, boiled down:
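CHO-NFAT cells expressing human M1, 25,000 cells/well, grown overnight at 37 °C, 6% CO2. Washed in HBSS with 20 mM Hepes, 2.5 mM probenecid, 0.1% BSA, then loaded with 1 μM Fluo-4AM for 1 h at 37 °C. Compound preincubated 4 min (final DMSO 0.67%), then serially diluted ACh added for 4 min. Ca2+ flux read by FLIPR384; fold leftward shift of the ACh dose-response curve.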

Series [8] has as its target T3, Muscarinic acetylcholine receptor M1 (Macaca mulatta) (UniProt P56489).
T3 sequence (whole entry): T1 sequence (whole entry) with A265P, E277D
The series is described as follows: Agonist activity at rhesus monkey muscarinic M1 receptor expressed in CHOK1 cells assessed as potentiation of acetylcholine-induced calcium mobilization preincubated for 4 mins measured after 1 hr by FLIPR assay. To be noted: CHO-K1. It is filed as functional, cell-based. The method, boiled down:
as §1

The nature of series [9]: Clearance in rhesus monkey. To be noted: in vivo. The class given is ADME, organism-based, Macaca mulatta.

Molecules are shown by their SMILES. Substitutions are numbered along the chain they refer to. The source made the active and inactive calls. The calls are words filed in the database; no cut-off is given here.

Turning to `N#CC1(c2ccccn2)CCN(Cc2cc(C(=O)O)c(=O)n3ccccc23)CC1` [MSD-M1PAM], the concentration with Cerebrospinal fluid amounted to 135 nM. For the same molecule, the half-life is 3.6 h in series [1], 1.7 h in series [2] and 4.4 h in series [5]. For the same molecule, the IP in series [3] is 135 nM; in series [6] it was 69 nM; in [8], 49 nM. Also, in [4], the outcome was Active. Further, the fold change (FC) in series [7] was 3. Also, the clearance in [9] is 17 mL/min/kg.
